Laboratory results: ChEMBL document CHEMBL4364337, “The discovery and optimization of a series of 2-aminobenzoxazole derivatives as ChemR23 inhibitors” (Bioorg Med Chem, 2019)
pEC50, pIC50: −log10 of the molar value. Activity calls are given as the source filed them. The calls are words filed in the database; no cut-off is given here.

Assays:
[1] = biological target: T1, Chemerin-like receptor 1 (Homo sapiens, UniProt Q99788); assay: Agonist activity at chemR23 expressed in human CAL1 cells assessed as increase in intracellular calcium ion concentration; format: functional, cell-based
T1 sequence (Q99788 whole entry): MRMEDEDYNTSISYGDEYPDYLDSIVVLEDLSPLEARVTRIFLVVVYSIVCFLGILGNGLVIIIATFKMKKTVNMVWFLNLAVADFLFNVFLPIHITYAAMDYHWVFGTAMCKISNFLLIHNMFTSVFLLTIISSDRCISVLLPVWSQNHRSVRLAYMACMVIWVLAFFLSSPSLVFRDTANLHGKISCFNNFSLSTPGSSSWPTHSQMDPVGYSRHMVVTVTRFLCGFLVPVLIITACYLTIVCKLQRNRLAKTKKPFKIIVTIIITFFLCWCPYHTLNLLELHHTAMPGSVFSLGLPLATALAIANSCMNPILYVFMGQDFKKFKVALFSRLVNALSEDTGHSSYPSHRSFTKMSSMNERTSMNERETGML

[2] = biological target: T1, Chemerin-like receptor 1; assay: Inhibition of chemR23 in human CAL1 cells assessed as reduction in chemerin-induced intracellular calcium ion concentration preincubated for 45 mins followed by chemerin addition; format: functional, cell-based
Method in brief: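 CAL-1 cells, native human ChemR23, 1 × 10⁴/well in RPMI 1640 with 10 mM HEPES, Calcium-3 dye, amaranth 0.75 mg/mL final. Compounds at final 0–10 µM for 45 min at 37 °C, then human chemerin (final 50 ng/mL, 1% BSA buffer); intracellular Ca²⁺ read by kinetic fluorescence; mean of four measurements.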

[3] = biological target: C-X-C chemokine receptor type 4 (Homo sapiens, UniProt P61073); assay: Inhibition of CXCR4 expressed in human CAL1 cells assessed as reduction in SDF1alpha-induced intracellular calcium ion concentration preincubated for 45 mins followed by SDF1alpha addition; format: functional, cell-based
Method in brief: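 CAL-1 cells (1 × 10⁴/well) loaded with Calcium-3 in RPMI1640, 10 mM HEPES, amaranth 0.75 mg/mL final. Compounds at final 0–10 µM for 45 min at 37 °C, then human SDF-1α (final 5 × 10^-3 µM, in buffer with 1% BSA); intracellular Ca²⁺ read by kinetic fluorescence.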

[4] = biological target: T2, Chemerin-like receptor 1 (Mus musculus, UniProt P97468); assay: Inhibition of chemR23 expressed in mouse BA/F3 cells assessed as reduction in chemerin-induced intracellular calcium ion concentration preincubated for 45 mins followed by chemerin addition; format: functional, cell-based
T2 sequence (P97468 whole entry): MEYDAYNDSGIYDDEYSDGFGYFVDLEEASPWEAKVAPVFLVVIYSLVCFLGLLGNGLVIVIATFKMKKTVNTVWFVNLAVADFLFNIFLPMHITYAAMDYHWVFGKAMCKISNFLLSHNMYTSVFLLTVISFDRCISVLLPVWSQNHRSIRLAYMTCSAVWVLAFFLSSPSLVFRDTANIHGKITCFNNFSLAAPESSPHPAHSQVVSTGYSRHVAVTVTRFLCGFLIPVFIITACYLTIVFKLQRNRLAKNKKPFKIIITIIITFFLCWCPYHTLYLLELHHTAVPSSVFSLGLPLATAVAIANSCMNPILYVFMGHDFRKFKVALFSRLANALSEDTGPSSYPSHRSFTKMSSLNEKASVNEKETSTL
Method in brief: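 Ba/F3 cells stably expressing mouse ChemR23, 1 × 10⁴/well, loaded with Calcium-3 in RPMI1640, 10 mM HEPES, amaranth 0.75 mg/mL final. Compounds at final 0–10 µM for 45 min at 37 °C, then mouse chemerin (final 2 ng/mL, 1% BSA buffer); intracellular Ca²⁺ read by kinetic fluorescence.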

[5] = biological target: T3, Chemerin-like receptor 1 (Homo sapiens) (UniProt Q99788); assay: Induction of chemR23 internalization in human CAL1 cells at 3 uM incubated for 30 mins at 4 degC by flow cytometric analysis; format: cell-based
T3 sequence (whole entry): T1 sequence (Q99788 whole entry)
Method in brief: (§1)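 CAL-1 cells in RPMI1640 with 10 mM HEPES, 4.5 × 10⁵ cells per tube, exposed to compounds at 37 °C or 4 °C for 30 min; chemerin 50 ng/mL as reference ligand. Washed with PBS containing 2% FBS, stained with anti-ChemR23 antibody; surface ChemR23 measured by flow cytometry, single determination (N = 1).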

[6] = biological target: T3, Chemerin-like receptor 1 (Homo sapiens); assay: Induction of chemR23 internalization in human CAL1 cells at 3 uM incubated for 30 mins at 37 degC by flow cytometric analysis; format: cell-based; method in brief: as §1
[7] = biological target: T3, Chemerin-like receptor 1 (Homo sapiens); assay: Induction of chemR23 internalization in human CAL1 cells at 10 uM incubated for 30 mins at 37 degC by flow cytometric analysis; format: cell-based; method in brief: as §1
[8] = biological target: T3, Chemerin-like receptor 1 (Homo sapiens); assay: Induction of chemR23 internalization in human CAL1 cells at 10 uM incubated for 30 mins at 4 degC by flow cytometric analysis; format: cell-based; method in brief: as §1

Chain of C-X-C chemokine receptor type 4 (P61073 whole entry): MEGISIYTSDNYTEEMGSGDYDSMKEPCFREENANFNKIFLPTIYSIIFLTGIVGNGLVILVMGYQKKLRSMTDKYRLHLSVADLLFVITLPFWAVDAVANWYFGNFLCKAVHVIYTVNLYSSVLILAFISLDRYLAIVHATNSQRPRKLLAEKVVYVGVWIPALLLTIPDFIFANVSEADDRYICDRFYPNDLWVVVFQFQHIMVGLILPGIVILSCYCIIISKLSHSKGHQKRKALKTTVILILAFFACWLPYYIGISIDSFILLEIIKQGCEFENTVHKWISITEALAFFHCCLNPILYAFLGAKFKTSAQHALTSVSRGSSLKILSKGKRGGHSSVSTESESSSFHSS

Structure (SMILES): c1ccc(CN(Cc2ccc(-c3ccccc3-c3nnn[nH]3)cc2)c2nc3ccccc3o2)cc1
- pEC50 [1]: < 5.00
- pIC50 [2]: < 5.00
- pIC50 [3]: 5.02

Structure (SMILES): CCCCN(Cc1ccc(-c2ccccc2-c2nnn[nH]2)cc1)c1nc2cc(CC(=O)OC)ccc2o1
- pEC50 [1]: < 5.00
- pIC50 [2]: 5.62
- pIC50 [3]: < 5.00

Structure (SMILES): CCCCN(c1nc2ccccc2o1)C(CC)c1ccc(-c2ccccc2-c2nnn[nH]2)cc1 (configuration not stated)
- pEC50 [1]: 5.35
- pIC50 [2]: 6.03
- pIC50 [3]: 5.06

Structure (SMILES): CCCCN(Cc1ccc(-c2ccccc2-c2nnn[nH]2)cc1)c1nc2cc(Cl)cc(Cl)c2o1
- pEC50 [1]: < 5.00
- pIC50 [2]: 5.92
- pIC50 [3]: 5.54

Structure (SMILES): CCCCN(c1nc2ccccc2o1)[C@H](C)c1ccc(-c2ccccc2-c2nnn[nH]2)cc1
- pEC50 [1]: 5.92
- pIC50 [4]: 6.82
- pIC50 [2]: 6.96
- Activity [5]: inactive
- pIC50 [3]: 5.06
- Activity [6]: Active

Structure (SMILES): CCCCN(c1nc2ccccc2o1)C(C)c1ccc(-c2ccccc2-c2nnn[nH]2)cc1 (racemic)
- pEC50 [1]: 5.57
- pIC50 [2]: 6.60
- pIC50 [3]: 5.06

Structure (SMILES): CCCCN(c1nc2cc(C(=O)NC)ccc2o1)[C@H](C)c1ccc(-c2ccccc2-c2nnn[nH]2)cc1
- pEC50 [1]: 6.55
- pIC50 [4]: 6.82
- pIC50 [2]: 7.42
- pIC50 [3]: < 5.00

Structure (SMILES): CCCCN(c1nc2ccccc2o1)C(c1ccc(-c2ccccc2-c2nnn[nH]2)cc1)C1CC1 (configuration not stated)
- pEC50 [1]: < 5.52
- pIC50 [2]: < 5.52
- pIC50 [3]: < 5.52

Structure (SMILES): CCCCN(c1nc2cc(CC(=O)NC)ccc2o1)[C@H](C)c1ccc(-c2ccccc2-c2nnn[nH]2)cc1
- pEC50 [1]: 5.64
- pIC50 [4]: < 5.00
- pIC50 [2]: 6.92
- pIC50 [3]: < 5.00

Structure (SMILES): c1ccc(-c2nnn[nH]2)c(-c2ccc(CN(CC3CCCC3)c3nc4ccccc4o3)cc2)c1
- pEC50 [1]: 5.08
- pIC50 [2]: 5.66
- pIC50 [3]: 5.46

Structure (SMILES): CCCCN(Cc1ccc(-c2ccccc2-c2nnn[nH]2)cc1)c1nc2cc(CC(=O)NC)ccc2o1
- pEC50 [1]: 5.41
- pIC50 [2]: 6.00
- pIC50 [3]: < 5.00

Structure (SMILES): c1ccc(CN(Cc2ccc(-c3ccccc3-c3nnn[nH]3)cc2)c2nc3ccccc3o2)nc1
- pEC50 [1]: < 5.00
- pIC50 [2]: 5.55
- pIC50 [3]: < 5.00

Structure (SMILES): CCCCCN(Cc1ccc(-c2ccccc2-c2nnn[nH]2)cc1)c1nc2ccccc2o1
- pEC50 [1]: 5.18
- pIC50 [2]: 5.48
- pIC50 [3]: 5.25

Structure (SMILES): COCCN(Cc1ccc(-c2ccccc2-c2nnn[nH]2)cc1)c1nc2ccccc2o1
- pEC50 [1]: < 5.00
- pIC50 [2]: 5.47
- pIC50 [3]: < 5.00

Structure (SMILES): CCCCN(c1nc2ccccc2o1)C(C)(C)c1ccc(-c2ccccc2-c2nnn[nH]2)cc1
- pEC50 [1]: < 5.00
- pIC50 [2]: 5.08
- pIC50 [3]: < 5.00

Structure (SMILES): CCCCN(c1nc2cc(NC(N)=O)ccc2o1)[C@H](C)c1ccc(-c2ccccc2-c2nnn[nH]2)cc1
- pIC50 [4]: 6.37
- pIC50 [2]: 7.43
- pIC50 [3]: < 5.00

Structure (SMILES): CCCCN(Cc1ccc(-c2ccccc2-c2nnn[nH]2)cc1)c1nc2ccccc2o1
- Activity [7]: Active
- pEC50 [1]: 5.28
- pIC50 [2]: 5.48
- pIC50 [3]: 5.01
- Activity [8]: inactive

Structure (SMILES): CCCCN(c1nc2cc(N(C)C(N)=O)ccc2o1)[C@H](C)c1ccc(-c2ccccc2-c2nnn[nH]2)cc1
- pIC50 [4]: < 5.00
- pIC50 [2]: < 4.52

Structure (SMILES): CCCCN(Cc1ccc(-c2ccccc2-c2nnn[nH]2)cc1)c1nc2cc(C(=O)OC)ccc2o1
- pEC50 [1]: < 5.00
- pIC50 [2]: 5.37
- pIC50 [3]: < 5.00

Structure (SMILES): CCCCN(Cc1ccc(-c2ccccc2-c2nnn[nH]2)cc1)c1nc2cc(C)ccc2o1
- pEC50 [1]: 5.41
- pIC50 [2]: 5.60
- pIC50 [3]: 5.07

Structure (SMILES): CCCCN(c1nc2cc(NC(=O)N(C)C)ccc2o1)[C@H](C)c1ccc(-c2ccccc2-c2nnn[nH]2)cc1
- pIC50 [4]: 6.29
- pIC50 [2]: 7.49
- pIC50 [3]: < 5.00

Structure (SMILES): CCCCN(Cc1ccc(-c2ccccc2-c2nnn[nH]2)cc1)c1nc2cc(Cl)c(C)cc2o1
- pEC50 [1]: < 5.00
- pIC50 [2]: 5.48
- pIC50 [3]: 5.26

Structure (SMILES): c1cncc(CN(Cc2ccc(-c3ccccc3-c3nnn[nH]3)cc2)c2nc3ccccc3o2)c1
- pEC50 [1]: < 5.00
- pIC50 [2]: < 5.00
- pIC50 [3]: < 5.00

Structure (SMILES): CCCCN(c1nc2ccccc2o1)[C@@H](C)c1ccc(-c2ccccc2-c2nnn[nH]2)cc1
- pEC50 [1]: < 5.00
- pIC50 [2]: 5.12
- Activity [5]: inactive
- pIC50 [3]: 5.00
- Activity [6]: Active

Structure (SMILES): CCCCN(c1nc2cc(CNC(=O)NC)ccc2o1)[C@H](C)c1ccc(-c2ccccc2-c2nnn[nH]2)cc1
- pEC50 [1]: 5.89
- pIC50 [4]: 4.89
- pIC50 [2]: 7.32
- pIC50 [3]: < 5.00

Structure (SMILES): CCCCN(c1nc2cc(NC(=O)NC)ccc2o1)[C@H](C)c1ccc(-c2ccccc2-c2nnn[nH]2)cc1
- pIC50 [4]: 6.03
- pIC50 [2]: 7.47
- pIC50 [3]: < 5.00

Structure (SMILES): c1ccc(-c2nnn[nH]2)c(-c2ccc(CN(Cc3ccncc3)c3nc4ccccc4o3)cc2)c1
- pEC50 [1]: < 5.00
- pIC50 [2]: < 5.00
- pIC50 [3]: < 5.00

Structure (SMILES): CCCCN(Cc1ccc(-c2ccccc2-c2nnn[nH]2)cc1)c1nc2cc(Cl)cc(C)c2o1
- pEC50 [1]: < 5.00
- pIC50 [2]: 5.60
- pIC50 [3]: 5.41

Structure (SMILES): CCCCN(c1nc2cc(NC(C)=O)ccc2o1)[C@H](C)c1ccc(-c2ccccc2-c2nnn[nH]2)cc1
- pEC50 [1]: 5.82
- pIC50 [4]: 5.68
- pIC50 [2]: 6.36
- pIC50 [3]: < 5.00
